Measurements as given in PubChem BioAssay.
Results filed as inconclusive are left out.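 The calls were made as follows, unless noted: active = growth inhibition above 25% in both replicates, a cutoff set 3 SD above the mean; inconclusive = above 25% in only one replicate; inactive = the rest.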

Tests used:
[1] = OD615 S. cerevisiae growth inhibition, permissive medium, pilot counter-assay, permissive growth control for S. cerevisiae lifespan shortening project (AID 705); conditions: OD615, 24 h, at 10 µM, stronger effect = higher value
Summary of the method: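 assay system = Saccharomyces cerevisiae strain carrying genetically modified DeaD replicative-lifespan system | technique = absorbance (optical density) at 615 nm | buffer or medium = permissive raffinose/galactose medium | timing = cells pre-grown 4 h, then 24 h compound exposure, 30 °C humidified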

[2] = Restrictive medium S. cerevisiae growth inhibition, OD615, pilot screen of yeast lifespan reduction project, restrictive growth control (AID 706;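 active = growth inhibition above a set limit, 3 SD over mean compound inhibition, in both replicates, cut at about 43% in these data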;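 also: modified DeaD lifespan yeast strain shifted to restrictive glucose medium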); conditions: OD615, 48 h, at 10 µM, stronger effect = higher value
Summary of the method: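 System: modified S. cerevisiae. Buffer or medium: CSMM-D glucose medium. Incubation: 4 h pre-growth plus 48 h compound exposure, 30 °C. Detection: absorbance (optical density) measured at 615 nm.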

[3] = viability gain of MRP-1-high H69AR cells under doxorubicin, pilot screen, MRP-1 activator project, CellTiter-Glo, duplicate (AID 807;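 active = viability increase at or above a cutoff of the median across tested compounds plus 3 SD, cut at about 8.5% in these data, passing the limit was not always enough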;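 also: compound pretreatment 18-22 h then 72 h combined with doxorubicin; 0% = doxorubicin alone and 100% = vehicle without doxorubicin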); conditions: H69AR viability with doxorubicin, CellTiter-Glo luminescence; at 10 µM; stronger effect = higher value
[4] = growth suppression of beta-catenin knockout HCT116, pilot screen, human colon tumor cells (AID 823;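 active = cell viability at or below a set limit in both duplicate runs, the limit being the all-compound median minus 4 SD, cut at about 23% in these data, passing the limit was not always enough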;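 also: 0% = wells killed by 20 µM Hyamine and 100% = untreated DMSO cell wells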); conditions: CellTiter-Glo, 60 h, at 10 µM, stronger effect = lower value
[5] = growth suppression of PTEN-deleted HCT116, pilot screen, cell-based, HCT116 clonal line, CellTiter-Glo (AID 824;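 active = viability at or below 27.92% in each of two runs, the all-compound median minus 4 SD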;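 also: 0% = 20 µM Hyamine control and 100% = vehicle cell control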); conditions: 60 h, at 10 µM, stronger effect = lower value
[6] = inhibitors of the yeast RAM network, pilot screen, dse1pr::URA3 reporter, 5-FOA selection (AID 869;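 active = inhibition over a set limit, the all-compound mean plus 3 SD, in both replicate runs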;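 also: 0% = DMSO wells with no growth and 100% = 10 µM 1-NA-PP1 with full growth; RAM network block rescues cells from 5-FOA so hits raise OD615 growth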); conditions: S. cerevisiae dse1pr::URA3 5-FOA growth, OD615, 2 d; at 10 µM; stronger effect = higher value; strain carries analog-sensitive mutant Cbk1 kinase
[7] = RAM signaling pathway blockade in yeast – S. cerevisiae, Pdr1DBD-CYC8 efflux-inhibited sensitized strain, primary screen (AID 1298;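 active = RAM network inhibition above 8.4% in each of two replicates, 3 SD over the compound average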;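 also: 0% = DMSO untreated cells without growth and 100% = 10 µM 1-NA-PP1 full growth; higher means more yeast growth rescued from 5-FOA killing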); conditions: S. cerevisiae cbk1-as DSE1-URA3 strain, 5-FOA growth OD615, 2 d; at 50 µM; stronger effect = higher value

COc1nc(NC(C)(C)C)nc(Oc2ccc(=O)n(C)n2)n1
inactive: growth inhibition [1] -0.24% | growth inhibition [2] -10.7% | viability increase [3] 0.23% | viability [4] 102% | viability [5] 96.5% | inhibition [6] 0.495% | RAM network inhibition [7] 5.11%

Cc1cnc(C(=O)OCC(=O)Nc2cccc(Cl)c2)cn1
inactive: growth inhibition [1] -0.055% | growth inhibition [2] 1.48% | viability increase [3] -3.1% | viability [4] 92.5% | viability [5] 92.3% | inhibition [6] 0.405% | RAM network inhibition [7] 0.67%

Cc1ccc(-n2nnc3c(=O)n(CC(=O)NCc4ccco4)cnc32)cc1
inactive: growth inhibition [1] -7.22% | growth inhibition [2] 2.02% | viability increase [3] -4.35% | viability [4] 67.6% | viability [5] 63.4% | inhibition [6] 3.36% | RAM network inhibition [7] 7.68%

COc1ccc(CN2CCN(c3cccc(C)c3C)CC2)cc1OC
inactive: growth inhibition [1] -8.54% | growth inhibition [2] -1.75% | viability increase [3] -1.96% | viability [4] 51.8% | viability [5] 54% | inhibition [6] 1.5% | RAM network inhibition [7] 1.07%

COc1cc(C(=O)Nc2cccc(-c3nc4ccccc4o3)c2C)cc(OC)c1OC
inactive: growth inhibition [1] -20.9% | growth inhibition [2] -26.2% | viability increase [3] -2.22% | viability [4] 91.2% | viability [5] 98.7% | inhibition [6] 2.46% | RAM network inhibition [7] 1.35%

CCOCCCNC(=O)c1cn(C)c2ccc(S(=O)(=O)N(C)C3CCCCC3)cc2c1=O
inactive: growth inhibition [1] -5.04% | growth inhibition [2] -14.3% | viability increase [3] -4.93% | viability [4] 108% | viability [5] 101% | inhibition [6] 0.93% | RAM network inhibition [7] -0.73%

CCOc1ccc(C2CC(c3ccc(OC)c(OC)c3)n3nc(N)nc3N2)cc1 (centres undefined)
inactive: growth inhibition [1] 2.68% | growth inhibition [2] 5.4% | viability increase [3] 0.31% | viability [4] 101% | viability [5] 92.7% | inhibition [6] 2.06% | RAM network inhibition [7] 5.15%

O=C(CCS(=O)(=O)c1cccs1)NC1CCCCCC1
inactive: growth inhibition [1] -2.95% | growth inhibition [2] -4.64% | viability increase [3] -0.19% | viability [4] 94.6% | viability [5] 92.7% | inhibition [6] 1.29% | RAM network inhibition [7] 5.23%

CCCCn1c(CCC(=O)O)ccc1-c1cccs1
inactive: growth inhibition [1] 6.82% | growth inhibition [2] 10.6% | viability increase [3] -3.36% | viability [4] 97.1% | viability [5] 94.8% | inhibition [6] 0.85% | RAM network inhibition [7] -1.84%

O=C(CSc1nnc(-c2cccs2)o1)N1CCCCC1
inactive: growth inhibition [1] -2.25% | growth inhibition [2] 11.9% | viability increase [3] 2.11% | viability [4] 104% | viability [5] 115% | inhibition [6] 1.31% | RAM network inhibition [7] 1.38%

CCN(C(=O)CSc1nnnn1-c1cc(C)ccc1OC)C1CCS(=O)(=O)C1 (centres undefined)
inactive: growth inhibition [1] -6.25% | growth inhibition [2] 4.34% | viability increase [3] -1.65% | viability [4] 99% | viability [5] 94.6% | inhibition [6] 1.56% | RAM network inhibition [7] -1.67%

CCc1ccc(C2CC(c3ccccc3)Nc3nc(N)nn32)cc1 (centres undefined)
inactive: growth inhibition [1] -5.9% | growth inhibition [2] -6.06% | viability increase [3] 0.7% | viability [4] 97.3% | viability [5] 100% | inhibition [6] -0.27% | RAM network inhibition [7] 5.98%

CC(=O)Nc1nc2n(n1)C(c1ccccc1)C=C(c1ccccc1)N2 (centres undefined)
inactive: growth inhibition [1] -7.58% | growth inhibition [2] 4.18% | viability increase [3] -2.94% | viability [4] 99.9% | viability [5] 106% | inhibition [6] 1.06% | RAM network inhibition [7] 1.19%

COc1cccc(/C=C2\N=C(SC)SC2=O)c1OC
inactive: growth inhibition [1] -20.1% | growth inhibition [2] -7.18% | viability increase [3] -3.76% | viability [4] 89.8% | viability [5] 105% | inhibition [6] 3.8% | RAM network inhibition [7] 8.12%

COCCn1c(CN(C)Cc2ccccc2)nc2c1c(=O)n(C)c(=O)n2C
inactive: growth inhibition [1] -5.71% | growth inhibition [2] 8.7% | viability increase [3] 0.55% | viability [4] 87.8% | viability [5] 91.5% | inhibition [6] 3.04% | RAM network inhibition [7] 1.53%

CCCNc1nc2c(c(=O)[nH]c(=O)n2C)n1Cc1ccc(F)cc1
inactive: growth inhibition [1] -1.32% | growth inhibition [2] -1.12% | viability increase [3] -2% | viability [4] 104% | viability [5] 92.9% | inhibition [6] 0.945% | RAM network inhibition [7] 0.57%

CC1CC(C)CN(CCCNC(=O)Cn2ncc3c(=O)oc4ccccc4c32)C1 (centres undefined)
inactive: growth inhibition [1] -0.3% | growth inhibition [2] 0.08% | viability increase [3] -1.86% | viability [4] 99% | viability [5] 101% | inhibition [6] 3.87% | RAM network inhibition [7] 5%

COc1ccc(C)c2sc(=NC(=O)C(C)C)n(C)c12
inactive: growth inhibition [1] -6.53% | growth inhibition [2] 2.31% | viability increase [3] -3.89% | viability [4] 90% | viability [5] 92.4% | inhibition [6] 3.1% | RAM network inhibition [7] 6.3%

CC1Cc2ccccc2N1C(=O)c1ccc2snnc2c1 (centres undefined)
inactive: growth inhibition [1] -1.7% | growth inhibition [2] -9.59% | viability increase [3] -3.96% | viability [4] 95% | viability [5] 96.8% | inhibition [6] 0.79% | RAM network inhibition [7] 6.74%

Cc1nc(S(=O)(=O)c2ccc(Cl)cc2)c(NCc2ccccc2)o1
inactive: growth inhibition [1] -6.92% | growth inhibition [2] -2.45% | viability increase [3] -0.96% | viability [4] 94.5% | viability [5] 95.5% | inhibition [6] 2.39% | RAM network inhibition [7] 4.59%

Nc1c(C(=O)NCc2ccccc2)nnn1Cc1ccccc1
inactive: growth inhibition [1] -6.54% | growth inhibition [2] 4.1% | viability increase [3] 1.95% | viability [4] 99.8% | viability [5] 91.2% | inhibition [6] 1.02% | RAM network inhibition [7] 2.99%

CC12CN3CC(C)(CN(C1)C3c1ccc(Br)cc1)C2=O (centres undefined)
inactive: growth inhibition [1] -1.9% | growth inhibition [2] 3.54% | viability increase [3] -2.12% | viability [4] 95.2% | viability [5] 96.9% | inhibition [6] 0.265% | RAM network inhibition [7] 0.82%

COC(=O)c1cn(NC(=O)c2ccncc2)c(=O)c2ccccc12
inactive: growth inhibition [1] -0.73% | growth inhibition [2] -19.7% | viability increase [3] -1.43% | viability [4] 98.3% | viability [5] 94.9% | inhibition [6] 0.87% | RAM network inhibition [7] 2.53%

COC(=O)c1ccc2c(c1)N(Cc1cc(C)ccc1C)C(=O)c1ccccc1S2=O (centres undefined)
inactive: growth inhibition [1] -0.815% | growth inhibition [2] -2.77% | viability increase [3] -2.53% | viability [4] 96.8% | viability [5] 91.9% | inhibition [6] 0.92% | RAM network inhibition [7] 3.53%

CC(=O)Nc1cc(NC(C)=O)c(CC(C)C)s1
inactive: growth inhibition [1] -6.92% | growth inhibition [2] 2.99% | viability increase [3] -0.12% | viability [4] 94.9% | viability [5] 101% | inhibition [6] 0.44% | RAM network inhibition [7] 2.34%

CCOc1ccc(N(CC(=O)NCc2ccccc2)S(C)(=O)=O)cc1
inactive: growth inhibition [1] -0.02% | growth inhibition [2] -4.28% | viability increase [3] -1.14% | viability [4] 103% | viability [5] 101% | inhibition [6] 0.535% | RAM network inhibition [7] -0.46%

C=CCNc1ncnc2ccc(Br)cc12
inactive: growth inhibition [1] 2.36% | growth inhibition [2] 9.25% | viability increase [3] -5.67% | viability [4] 84.1% | viability [5] 75.8% | inhibition [6] 1.87% | RAM network inhibition [7] 4.09%
